From ChEMBL document CHEMBL1926620, “Aza vinyl sulfones: synthesis and evaluation as antiplasmodial agents” (Bioorg Med Chem, 2011)

System: not listed separately
Assay: Inhibition of Plasmodium falciparum falcipain-2 using Z-Leu-Arg-AMC as substrate after 10 mins by spectrofluorimetry
Settings: not given
Summary of the method: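 Enzyme at 1 nM in 100 mM sodium acetate pH 6.0, 5 mM DTT, 0.75% DMSO, 25 °C; preincubated 10 min with serial 1:5 compound dilutions (50 µM down to 0.65 nM), then 25 µM Z-Leu-Arg-AMC added; fluorescence read immediately. IC50 from percent inhibition versus no-inhibitor controls.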

SMILES	IC50 [µM]
CC(C)C[C@H](NC(=O)OC(C)(C)C)C(=O)NN(Cc1ccccc1)C(=O)/C=C/S(C)(=O)=O	> 50
CC(C)C[C@H](NC(=O)OC(C)(C)C)C(=O)NN(CCc1ccccc1)C(=O)/C=C/S(C)(=O)=O	> 50
CC(C)C[C@H](NC(=O)[C@H]1O[C@@H]1C(=O)O)C(=O)NCCCCN=C(N)N [E-64]	0.11

The remaining lines, values ahead:

IC50 [µM]	SMILES
> 50	CC(C)C[C@H](NC(=O)OC(C)(C)C)C(=O)NN(Cc1ccccc1)C(=O)/C=C/S(=O)(=O)c1ccccc1
> 50	CC(C)C[C@H](NC(=O)OC(C)(C)C)C(=O)NN(CCc1ccccc1)C(=O)/C=C/S(=O)(=O)c1ccccc1
> 50	COc1c(N[C@@H](CC(C)C)C(=O)NNC(=O)/C=C/S(C)(=O)=O)c(=O)c1=O
> 50	COc1c(N[C@@H](CC(C)C)C(=O)NNC(=O)/C=C/S(=O)(=O)c2ccccc2)c(=O)c1=O
> 50	CCCCOc1c(N[C@@H](CC(C)C)C(=O)NNC(=O)/C=C/S(=O)(=O)c2ccccc2)c(=O)c1=O
> 50	COc1c(N[C@@H](CC(C)C)C(=O)NN(Cc2ccccc2)C(=O)/C=C/S(C)(=O)=O)c(=O)c1=O
> 50	COc1c(N[C@@H](CC(C)C)C(=O)NN(Cc2ccccc2)C(=O)/C=C/S(=O)(=O)c2ccccc2)c(=O)c1=O
> 50	CCCCOc1c(N[C@@H](CC(C)C)C(=O)NN(Cc2ccccc2)C(=O)/C=C/S(=O)(=O)c2ccccc2)c(=O)c1=O
> 50	COc1c(N[C@@H](CC(C)C)C(=O)NN(CCc2ccccc2)C(=O)/C=C/S(C)(=O)=O)c(=O)c1=O
> 50	COc1c(N[C@@H](CC(C)C)C(=O)NN(CCc2ccccc2)C(=O)/C=C/S(=O)(=O)c2ccccc2)c(=O)c1=O
> 50	CCCCOc1c(N[C@@H](CC(C)C)C(=O)NN(CCc2ccccc2)C(=O)/C=C/S(=O)(=O)c2ccccc2)c(=O)c1=O

System: Plasmodium falciparum
Assay: Antiplasmodial activity against ring stage Plasmodium falciparum W2 infected in human red blood cells after 48 hrs by flow cytometry
Type: functional, organism-based
Settings: W2, 48 h

SMILES	IC50 [µM]
CC(C)C[C@H](NC(=O)OC(C)(C)C)C(=O)NNC(=O)/C=C/S(C)(=O)=O	34.2
CC(C)C[C@H](NC(=O)OC(C)(C)C)C(=O)NN(Cc1ccccc1)C(=O)/C=C/S(C)(=O)=O	21.6
CC(C)C[C@H](NC(=O)OC(C)(C)C)C(=O)NN(CCc1ccccc1)C(=O)/C=C/S(C)(=O)=O	46.6
CC(C)C[C@H](NC(=O)OCc1ccccc1)C(=O)NN(CCc1ccccc1)C(=O)/C=C/S(=O)(=O)c1ccccc1	> 10
O=C(CNC(=O)OCc1ccccc1)NN(CCc1ccccc1)C(=O)/C=C/S(=O)(=O)c1ccccc1	> 10
O=C(N[C@@H](Cc1ccccc1)C(=O)NN(CCc1ccccc1)C(=O)/C=C/S(=O)(=O)c1ccccc1)OCc1ccccc1	9
CC(C)C[C@H](NC(=O)N1CCOCC1)C(=O)NN(CCc1ccccc1)C(=O)/C=C/S(=O)(=O)c1ccccc1	3.4

Now from value to molecule:

IC50 [µM]	SMILES
33.5	CC(C)C[C@H](NC(=O)OC(C)(C)C)C(=O)NNC(=O)/C=C/S(=O)(=O)c1ccccc1
> 50	CC(C)C[C@H](NC(=O)OC(C)(C)C)C(=O)NN(Cc1ccccc1)C(=O)/C=C/S(=O)(=O)c1ccccc1
15.4	CC(C)C[C@H](NC(=O)OC(C)(C)C)C(=O)NN(CCc1ccccc1)C(=O)/C=C/S(=O)(=O)c1ccccc1
> 10	CC(C)C[C@H](NC(=O)N1CCOCC1)C(=O)NNC(=O)/C=C/S(=O)(=O)c1ccccc1
2.3	COc1c(N[C@@H](CC(C)C)C(=O)NNC(=O)/C=C/S(C)(=O)=O)c(=O)c1=O
3.5	COc1c(N[C@@H](CC(C)C)C(=O)NNC(=O)/C=C/S(=O)(=O)c2ccccc2)c(=O)c1=O
2.6	CCCCOc1c(N[C@@H](CC(C)C)C(=O)NNC(=O)/C=C/S(=O)(=O)c2ccccc2)c(=O)c1=O
> 10	COc1c(N[C@@H](CC(C)C)C(=O)NN(Cc2ccccc2)C(=O)/C=C/S(C)(=O)=O)c(=O)c1=O
0.95	COc1c(N[C@@H](CC(C)C)C(=O)NN(Cc2ccccc2)C(=O)/C=C/S(=O)(=O)c2ccccc2)c(=O)c1=O
1.2	CCCCOc1c(N[C@@H](CC(C)C)C(=O)NN(Cc2ccccc2)C(=O)/C=C/S(=O)(=O)c2ccccc2)c(=O)c1=O
2.5	COc1c(N[C@@H](CC(C)C)C(=O)NN(CCc2ccccc2)C(=O)/C=C/S(C)(=O)=O)c(=O)c1=O
> 10	COc1c(N[C@@H](CC(C)C)C(=O)NN(CCc2ccccc2)C(=O)/C=C/S(=O)(=O)c2ccccc2)c(=O)c1=O
4.5	CCCCOc1c(N[C@@H](CC(C)C)C(=O)NN(CCc2ccccc2)C(=O)/C=C/S(=O)(=O)c2ccccc2)c(=O)c1=O

Biological target: T1, Papain (Carica papaya, UniProt P00784)
T1 sequence (P00784 whole entry): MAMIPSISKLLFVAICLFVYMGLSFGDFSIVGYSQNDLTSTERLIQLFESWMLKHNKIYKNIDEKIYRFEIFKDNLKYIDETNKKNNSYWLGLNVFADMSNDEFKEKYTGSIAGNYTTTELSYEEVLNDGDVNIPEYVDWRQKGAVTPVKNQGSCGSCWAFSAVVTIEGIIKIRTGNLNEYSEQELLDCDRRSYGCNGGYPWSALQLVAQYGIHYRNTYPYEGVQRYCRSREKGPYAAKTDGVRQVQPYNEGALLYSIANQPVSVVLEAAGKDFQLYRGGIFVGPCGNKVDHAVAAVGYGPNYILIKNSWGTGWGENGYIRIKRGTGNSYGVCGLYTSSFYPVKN
Assay: Inhibition of papaya papain using Z-Leu-Leu-Arg-AMC as substrate after 30 mins by spectrofluorometry
Settings: not given
Summary of the method: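 Papain activated in buffer at 5 µg/mL, 10 mM PBS pH 7.4 with 5 mM DTT, 37 °C, inhibitor serial dilutions in DMSO; 30 µM Z-Leu-Leu-Arg-AMC started the reaction (Km 0.4 µM, saturating). Fluorescence (ex 355/em 460 nm) monitored 30 min; E64 positive control; IC50 by non-linear regression of log concentration versus % activity; triplicate.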

IC50 [µM]	SMILES
> 50	CC(C)C[C@H](NC(=O)OCc1ccccc1)C(=O)NN(CCc1ccccc1)C(=O)/C=C/S(=O)(=O)c1ccccc1
> 50	O=C(CNC(=O)OCc1ccccc1)NN(CCc1ccccc1)C(=O)/C=C/S(=O)(=O)c1ccccc1
> 50	O=C(N[C@@H](Cc1ccccc1)C(=O)NN(CCc1ccccc1)C(=O)/C=C/S(=O)(=O)c1ccccc1)OCc1ccccc1
> 50	CC(C)C[C@H](NC(=O)N1CCOCC1)C(=O)NNC(=O)/C=C/S(=O)(=O)c1ccccc1
> 50	CC(C)C[C@H](NC(=O)N1CCOCC1)C(=O)NN(CCc1ccccc1)C(=O)/C=C/S(=O)(=O)c1ccccc1
0.002	CC(C)C[C@H](NC(=O)[C@H]1O[C@@H]1C(=O)O)C(=O)NCCCCN=C(N)N [E-64]
